Measurements published in ChEMBL document CHEMBL1765011, “Synthesis and c-Met kinase inhibition of 3,5-disubstituted and 3,5,7-trisubstituted quinolines: identification of 3-(4-acetylpiperazin-1-yl)-5-(3-nitrobenzylamino)-7- (trifluoromethyl)quinoline as a novel anticancer agent” (J Med Chem, 2011).
Active and inactive are the calls of the source. The calls are words filed in the database; no cut-off is given here.

What was measured:
[1] = target: T1, Hepatocyte growth factor receptor (Homo sapiens, UniProt P08581); assay: Inhibition of purified recombinant c-Met after 60 mins by ELISA
T1 sequence (P08581 whole entry): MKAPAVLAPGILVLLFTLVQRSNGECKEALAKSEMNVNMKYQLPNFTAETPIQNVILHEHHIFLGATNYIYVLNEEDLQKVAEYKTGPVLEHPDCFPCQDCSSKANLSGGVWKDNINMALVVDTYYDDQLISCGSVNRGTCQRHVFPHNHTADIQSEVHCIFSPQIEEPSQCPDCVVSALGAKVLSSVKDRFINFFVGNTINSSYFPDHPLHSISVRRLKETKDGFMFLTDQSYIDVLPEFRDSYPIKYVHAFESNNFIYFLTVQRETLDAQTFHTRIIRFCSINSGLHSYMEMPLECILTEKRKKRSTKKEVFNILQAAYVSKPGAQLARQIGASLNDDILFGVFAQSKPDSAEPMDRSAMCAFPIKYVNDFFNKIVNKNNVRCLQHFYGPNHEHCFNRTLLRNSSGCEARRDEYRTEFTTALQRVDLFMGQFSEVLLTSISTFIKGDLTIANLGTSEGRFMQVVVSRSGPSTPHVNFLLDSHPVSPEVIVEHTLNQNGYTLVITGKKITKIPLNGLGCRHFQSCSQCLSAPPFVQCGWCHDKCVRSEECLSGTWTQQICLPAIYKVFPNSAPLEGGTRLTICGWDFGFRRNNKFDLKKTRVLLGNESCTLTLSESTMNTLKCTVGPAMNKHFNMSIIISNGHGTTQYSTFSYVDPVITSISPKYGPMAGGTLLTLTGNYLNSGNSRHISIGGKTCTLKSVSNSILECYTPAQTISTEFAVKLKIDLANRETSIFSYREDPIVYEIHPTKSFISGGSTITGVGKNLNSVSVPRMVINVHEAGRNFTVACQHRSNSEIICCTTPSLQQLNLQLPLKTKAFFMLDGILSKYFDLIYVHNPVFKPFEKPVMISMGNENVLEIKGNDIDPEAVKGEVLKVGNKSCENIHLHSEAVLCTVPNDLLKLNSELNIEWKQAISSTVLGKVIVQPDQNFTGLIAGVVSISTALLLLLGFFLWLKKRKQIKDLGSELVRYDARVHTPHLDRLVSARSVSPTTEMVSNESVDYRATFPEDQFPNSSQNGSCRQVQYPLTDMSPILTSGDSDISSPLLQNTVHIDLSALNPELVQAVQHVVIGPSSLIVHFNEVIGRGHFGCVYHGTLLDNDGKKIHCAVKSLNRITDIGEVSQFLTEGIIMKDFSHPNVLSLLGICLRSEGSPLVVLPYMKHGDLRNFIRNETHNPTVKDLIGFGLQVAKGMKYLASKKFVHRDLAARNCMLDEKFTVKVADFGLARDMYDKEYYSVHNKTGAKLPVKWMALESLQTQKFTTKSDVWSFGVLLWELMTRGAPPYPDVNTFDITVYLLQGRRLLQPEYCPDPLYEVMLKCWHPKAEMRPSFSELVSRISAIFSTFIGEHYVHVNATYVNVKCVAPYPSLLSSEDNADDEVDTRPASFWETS

BaF3 = assay: Antiproliferative activity against mouse BAF3 cells expressing TPR-Met after 72 hrs in absence of IL-3; assay type: functional, cell-based; conditions: BaF3, 72 h
How it was run: (§1)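 Cells were seeded and exposed next day to a range of compound concentrations for 72 h. Proliferation was read by sulforhodamine B or MTT assay, and IC50 derived.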

NIH3T3 = assay: Antiproliferative activity against mouse NIH/3T3 cells after 72 hrs; assay type: functional, cell-based; conditions: NIH3T3, 72 h; how it was run: as §1
[2] = AUC (0 to infinity) in mouse at 20 mg/kg, po; assay type: ADME, organism-based; set-up: dose 20 mg/kg, route oral, time infinity; conditions: plasma
How it was run: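 Mice dosed orally at 20 mg/kg in DMSO/Tween 80/normal saline vehicle; plasma concentration-time profile used to derive AUC0-∞. Values are the average of three runs.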

[3] = Oral bioavailability in mouse at 20 mg/kg; assay type: ADME, organism-based; conditions: in vivo
[4] = target: Platelet-derived growth factor receptor alpha (Homo sapiens, UniProt P16234); assay: Inhibition of PDGFRalpha
Sequence of Platelet-derived growth factor receptor alpha (P16234 whole entry): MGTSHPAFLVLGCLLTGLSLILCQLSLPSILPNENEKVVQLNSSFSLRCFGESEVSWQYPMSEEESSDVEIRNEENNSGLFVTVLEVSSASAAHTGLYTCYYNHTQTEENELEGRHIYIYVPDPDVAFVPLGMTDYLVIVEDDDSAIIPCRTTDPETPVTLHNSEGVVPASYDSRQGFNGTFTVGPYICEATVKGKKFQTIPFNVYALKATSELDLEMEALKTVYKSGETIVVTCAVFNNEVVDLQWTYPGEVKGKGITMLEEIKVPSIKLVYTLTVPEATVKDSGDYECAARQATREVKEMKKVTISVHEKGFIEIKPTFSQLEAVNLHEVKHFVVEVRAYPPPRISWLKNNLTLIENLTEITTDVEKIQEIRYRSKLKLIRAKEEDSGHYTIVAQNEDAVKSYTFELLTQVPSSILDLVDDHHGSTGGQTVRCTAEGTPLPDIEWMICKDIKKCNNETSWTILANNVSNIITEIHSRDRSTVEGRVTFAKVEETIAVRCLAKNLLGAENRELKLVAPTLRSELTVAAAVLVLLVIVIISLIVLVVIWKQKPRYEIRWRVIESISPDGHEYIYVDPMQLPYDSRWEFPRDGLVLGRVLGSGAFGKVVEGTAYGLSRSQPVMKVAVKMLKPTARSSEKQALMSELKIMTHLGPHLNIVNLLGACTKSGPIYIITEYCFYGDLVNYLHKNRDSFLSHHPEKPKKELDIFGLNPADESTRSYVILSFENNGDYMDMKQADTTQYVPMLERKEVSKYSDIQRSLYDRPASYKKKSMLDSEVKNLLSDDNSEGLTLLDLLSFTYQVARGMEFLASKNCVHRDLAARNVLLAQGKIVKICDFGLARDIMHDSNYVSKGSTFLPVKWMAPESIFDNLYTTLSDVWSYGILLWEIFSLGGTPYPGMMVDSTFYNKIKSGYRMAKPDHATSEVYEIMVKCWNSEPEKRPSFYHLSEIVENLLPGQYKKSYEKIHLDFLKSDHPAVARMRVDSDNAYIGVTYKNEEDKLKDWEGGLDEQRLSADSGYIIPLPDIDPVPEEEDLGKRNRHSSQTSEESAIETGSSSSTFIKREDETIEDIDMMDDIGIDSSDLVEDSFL
How it was run: (§2)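 ELISA on plates precoated with 20 μg/mL poly(Glu,Tyr) 4:1. Buffer: 10 μM ATP, 50 mM HEPES pH 7.4, 50 mM MgCl2, 0.5 mM MnCl2, 0.2 mM Na3VO4, 1 mM DTT, compound in 1% DMSO. Purified kinase was added and incubated 60 min at 37 °C. Phosphotyrosine was detected with PY99 then HRP anti-mouse IgG, o-phenylenediamine, A490. IC50 was taken from inhibition curves.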

[5] = target: T1, Hepatocyte growth factor receptor; assay: Inhibition of c-Met in human H1993 cells assessed as ERK1/2 phosphorylation at 0.1 to 3 uM after 4 hrs by Western blotting; assay type: cell-based
How it was run: (§3)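 Exponentially growing cells were exposed to compound for 4 h at 37 °C and lysed in SDS sample buffer. Lysates were resolved on 10% SDS-PAGE and blotted. Blots were probed for phospho- and total ERK1/2 and AKT, with GAPDH loading control, and detected by ECL.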

[6] = target: Hepatocyte growth factor receptor (Mus musculus) (UniProt P16056); assay: Inhibition of TPR-c-Met phosphorylation expressed in mouse BAF3 cells at 0.1 to 3 uM after 4 hrs by Western blotting; assay type: cell-based
Sequence of Hepatocyte growth factor receptor (Mus musculus) (P16056 whole entry): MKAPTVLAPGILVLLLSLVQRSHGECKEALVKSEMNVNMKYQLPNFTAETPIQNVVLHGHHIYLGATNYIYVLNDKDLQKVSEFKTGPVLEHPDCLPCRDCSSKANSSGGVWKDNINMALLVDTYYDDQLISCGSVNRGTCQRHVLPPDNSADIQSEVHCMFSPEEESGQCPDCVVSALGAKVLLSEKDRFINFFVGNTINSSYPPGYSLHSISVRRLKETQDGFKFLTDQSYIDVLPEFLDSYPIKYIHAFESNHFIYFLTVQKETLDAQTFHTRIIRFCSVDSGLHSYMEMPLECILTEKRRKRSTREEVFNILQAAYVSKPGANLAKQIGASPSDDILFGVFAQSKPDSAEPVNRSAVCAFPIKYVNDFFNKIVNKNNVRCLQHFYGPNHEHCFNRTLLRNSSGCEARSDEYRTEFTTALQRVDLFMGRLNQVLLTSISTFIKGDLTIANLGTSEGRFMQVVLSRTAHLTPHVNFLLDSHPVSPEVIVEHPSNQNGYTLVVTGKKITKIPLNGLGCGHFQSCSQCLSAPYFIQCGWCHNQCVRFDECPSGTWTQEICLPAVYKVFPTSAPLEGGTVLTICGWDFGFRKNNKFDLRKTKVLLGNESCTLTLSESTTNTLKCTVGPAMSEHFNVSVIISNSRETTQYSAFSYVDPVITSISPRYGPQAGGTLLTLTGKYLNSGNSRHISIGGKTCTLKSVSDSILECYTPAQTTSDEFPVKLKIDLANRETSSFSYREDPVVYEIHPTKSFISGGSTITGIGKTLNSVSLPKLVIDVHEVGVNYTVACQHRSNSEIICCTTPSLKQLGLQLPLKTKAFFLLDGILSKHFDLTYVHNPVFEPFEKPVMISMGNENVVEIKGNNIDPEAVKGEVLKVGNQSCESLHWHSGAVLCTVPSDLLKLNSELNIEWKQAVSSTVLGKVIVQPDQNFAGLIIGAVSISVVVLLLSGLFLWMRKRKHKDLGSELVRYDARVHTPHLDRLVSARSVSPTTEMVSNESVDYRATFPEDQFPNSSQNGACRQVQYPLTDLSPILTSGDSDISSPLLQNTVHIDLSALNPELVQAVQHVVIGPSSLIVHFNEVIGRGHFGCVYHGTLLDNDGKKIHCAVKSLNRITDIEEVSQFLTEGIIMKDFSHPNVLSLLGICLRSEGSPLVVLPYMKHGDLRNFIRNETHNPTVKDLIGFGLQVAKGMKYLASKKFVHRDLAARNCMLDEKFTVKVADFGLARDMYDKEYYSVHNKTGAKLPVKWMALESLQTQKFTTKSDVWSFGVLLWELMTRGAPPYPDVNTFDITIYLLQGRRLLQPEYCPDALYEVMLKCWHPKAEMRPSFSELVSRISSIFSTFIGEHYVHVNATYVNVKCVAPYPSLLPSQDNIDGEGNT
How it was run: (§4)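 Exponentially growing cells were treated with compound for 4 h at 37 °C and lysed in SDS sample buffer. Lysates were run on 10% SDS-PAGE and blotted to nitrocellulose. Blots were probed for phospho-c-Met and total c-Met, with GAPDH as loading control, and detected by ECL.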

[7] = target: Hepatocyte growth factor receptor (Mus musculus) (UniProt P16056); assay: Inhibition of TPR-c-Met phosphorylation expressed in mouse BAF3 cells assessed as AKT phosphorylation at 0.1 to 3 uM after 4 hrs by Western blotting; assay type: cell-based; how it was run: as §3
MKN-45 = assay: Antiproliferative activity against human MKN45 cells after 72 hrs; conditions: MKN-45, 72 h
SNU-5 = assay: Antiproliferative activity against human SNU5 cells after 72 hrs; conditions: SNU-5, 72 h
NCI-H441 = assay: Antiproliferative activity against human NCI-H441 cells after 72 hrs; conditions: NCI-H441, 72 h
MDA-MB-231 = assay: Antiproliferative activity against human MDA-MB-231 cells after 72 hrs; conditions: MDA-MB-231, 72 h
BXPC-3 = assay: Antiproliferative activity against human BxPC3 cells after 72 hrs; conditions: BXPC-3, 72 h
Mus musculus = assay: Toxicity in human U87MG cells xenografted nude mouse assessed as reduction of body weight at 100 mg/kg, ip qd for 14 days; assay type: organism-based, U-87MG ATCC; set-up: dose 100 mg/kg, route intraperitoneal; conditions: in vivo, 336 h
Ephrin type-B receptor 2 = Ephrin type-B receptor 2 (Homo sapiens, UniProt P29323); assay: Inhibition of EPH-B2; how it was run: as §2
Sequence of Ephrin type-B receptor 2 (P29323 whole entry): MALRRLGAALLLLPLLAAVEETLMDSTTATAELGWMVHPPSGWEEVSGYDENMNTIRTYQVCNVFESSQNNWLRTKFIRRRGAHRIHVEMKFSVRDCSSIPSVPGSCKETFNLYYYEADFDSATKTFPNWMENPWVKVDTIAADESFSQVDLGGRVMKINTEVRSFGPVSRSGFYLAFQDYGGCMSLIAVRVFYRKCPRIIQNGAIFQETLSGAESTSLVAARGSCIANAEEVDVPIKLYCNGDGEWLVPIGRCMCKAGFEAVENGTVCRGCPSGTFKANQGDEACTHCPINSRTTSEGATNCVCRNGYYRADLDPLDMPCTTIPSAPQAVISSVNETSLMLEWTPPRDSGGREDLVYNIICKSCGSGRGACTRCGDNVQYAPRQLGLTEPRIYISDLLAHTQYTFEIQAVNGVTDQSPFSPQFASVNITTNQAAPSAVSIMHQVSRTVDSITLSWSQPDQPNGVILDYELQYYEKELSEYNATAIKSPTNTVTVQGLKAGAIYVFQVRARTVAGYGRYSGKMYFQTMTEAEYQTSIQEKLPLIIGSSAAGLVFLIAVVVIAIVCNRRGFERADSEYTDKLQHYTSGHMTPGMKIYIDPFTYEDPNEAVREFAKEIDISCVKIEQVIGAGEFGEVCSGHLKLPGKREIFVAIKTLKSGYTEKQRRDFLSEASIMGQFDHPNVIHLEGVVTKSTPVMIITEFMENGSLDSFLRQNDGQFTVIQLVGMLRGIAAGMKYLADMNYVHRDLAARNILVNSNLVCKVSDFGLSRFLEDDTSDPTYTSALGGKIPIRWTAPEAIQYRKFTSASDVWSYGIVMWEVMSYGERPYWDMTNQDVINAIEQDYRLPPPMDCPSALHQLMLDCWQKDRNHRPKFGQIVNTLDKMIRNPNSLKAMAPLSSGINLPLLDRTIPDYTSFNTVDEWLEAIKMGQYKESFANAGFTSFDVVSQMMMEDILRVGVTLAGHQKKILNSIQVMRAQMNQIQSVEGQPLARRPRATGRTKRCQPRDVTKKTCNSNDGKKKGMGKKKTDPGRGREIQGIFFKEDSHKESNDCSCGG

[8] = target: Fibroblast growth factor receptor 1 (Homo sapiens, UniProt P11362); assay: Inhibition of FGFR1
[9] = target: T1, Hepatocyte growth factor receptor; assay: Inhibition of c-Met phosphorylation in human MKN45 cells at 0.1 to 3 uM after 4 hrs by Western blotting; assay type: cell-based; conditions: MKN-45; how it was run: as §4
[10] = target: T1, Hepatocyte growth factor receptor; assay: Inhibition of purified recombinant c-Met at incubated for 30 mins measured after 100 fold dilution

## CC(=O)N1CCN(c2cnc3cc(C(F)(F)F)cc(NCc4cccc([N+](=O)[O-])c4)c3c2)CC1
[1]
  IC50: 0.00095 µM
BaF3
  IC50: 0.39 µM
NIH3T3
  IC50: ≥ 50 µM
[2]
  AUC(0-inf): 2100 ng·h/mL
[3]
  bioavailability: 37.5%
[4]
  IC50: > 10 µM
[5]
  inhibition: Active
[6]
  inhibition: Active
[7]
  inhibition: Active
MKN-45
  IC50: 1 µM
SNU-5
  IC50: 1 µM
NCI-H441
  IC50: ≥ 50 µM
MDA-MB-231
  IC50: ≥ 50 µM
BXPC-3
  IC50: 46 µM
Mus musculus
  Activity: Non-toxic
Ephrin type-B receptor 2
  IC50: > 10 µM
[8]
  IC50: > 10 µM
[9]
  inhibition: Active
[10]
  inhibition: inactive
